One assay has as its system HL-60. In words: Inhibitory activity against human acute promyelocytic leukemia cells(HL-60) cell growth on 72 hr of exposure of the compound. The format is functional. The following applies: HL-60, 72 h, read-out: ID50 (the source's name).
A further assay relates to L1210. In words: Inhibitory activity against murine L1210 leukemic cell growth. The format is functional. The following applies: Mus musculus, read-out: ID50 (the source's name).
Assay [1] relates to Nucleic Acid. In words: Ratio for human acute promyelocytic leukemia cells(HL-60) cell growth inhibition and [3H]TdR incorporation into DNA in HL-60 cells. Format: functional, cell-based.
In assay [2] the test system is Nucleic Acid. In words: Inhibitory activity against [3H]TdR incorporation into DNA in HL-60 cells during the initial 30-min period. The format is functional, cell-based. Particulars: Homo sapiens. An outline of the steps: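 HL-60 cells (2.5 × 10^6/mL) preincubated 15 min with compound at four to six concentrations in 0.2% DMSO, then pulsed with [3H-methyl]TdR (1 μCi, 0.15 nmol/mL) for 30 min; radioactivity in isolated DNA fraction counted; compound-free DMSO control as reference.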

As to `CCN(CC)Cc1cc(OC)c2c(c1)C(=O)c1cc(OC)cc(OC)c1C2=O`, the IC50 amounted to 7.9 µM with HL-60 and 6.9 µM in the assay with L1210. Besides, the Ratio with Nucleic Acid [1] worked out at 0.53. In the assay with Nucleic Acid [2], this molecule came in with an ID50 of 4.2 µM.
The like results for `CCNCc1cc(O)c2c(c1)C(=O)c1cccc(O)c1C2=O` were, in that order, 8.7 µM, 0.77 µM, 2.1 and 18 µM.
Turning to `COc1cccc2c1C(=O)c1c(OC)cc(CN(CCCl)CCCl)cc1C2=O`, the results for the IC50 in the assay with HL-60 and in the assay on L1210 were 1.8 µM and 13 µM, respectively. Moreover, the Ratio with Nucleic Acid [1] is 7.8. Moreover, the ID50 in the assay with Nucleic Acid [2] is 14 µM.
For `COc1cc(O)c2c(c1)C(=O)c1cc(CBr)cc(O)c1C2=O` the same measures were 25 µM, 59 µM, 13.6 and 340 µM.
Consider `COc1cc(C(Br)Br)cc2c1C(=O)c1c(O)cccc1C2=O`, for which the IC50 worked out at 0.06 µM in the assay on HL-60 and 4.2e-05 µM with L1210. Besides, the Ratio in the assay on Nucleic Acid [1] is 217. Further, the ID50 with Nucleic Acid [2] was found to be 13 µM.
In the case of `COc1cc(OC)c2c(c1)C(=O)c1cc(CN(CCCl)CCCl)cc(OC)c1C2=O`, the IC50 with HL-60 amounted to 2 µM; in the assay with L1210, 2.7 µM. For the same molecule, the Ratio in the assay on Nucleic Acid [1] was found to be 4.5. The molecule also yielded an ID50 in the assay with Nucleic Acid [2] of 8.9 µM.
With `CCN(CC)Cc1cc(OC)c2c(c1)C(=O)c1cccc(O)c1C2=O`, the IC50 with HL-60 came to 5.2 µM; in the assay on L1210 it was 12 µM. For the same molecule, the Ratio in the assay on Nucleic Acid [1] stood at 2.7. Also, in the assay with Nucleic Acid [2], the ID50 is 14 µM.
The like results for `COc1cc(O)c2c(c1)C(=O)c1cc(CNCCO)cc(O)c1C2=O` were, in that order, 1.6 µM, 0.5 µM, 7.5 and 12 µM.
The like results for `O=C1c2cccc(O)c2C(=O)c2c(O)cc(CN3CCCCC3)cc21` were, in that order, 2.8 µM, 4 µM, 22.5 and 63 µM.
Regarding `COc1cc(O)c2c(c1)C(=O)c1cc(CN(CCO)CCO)cc(O)c1C2=O`, the values for the IC50 with HL-60 and in the assay with L1210 were 6.6 µM and 14 µM, respectively. Besides, the Ratio in the assay on Nucleic Acid [1] stood at 5.2. In the assay on Nucleic Acid [2], this molecule gave an ID50 of 45 µM.
The like results for `O=C1c2cccc(O)c2C(=O)c2c(O)cc(CNCCCl)cc21` were, in that order, 7.5 µM, 7.1 µM, 5.2 and 39 µM.
For the molecule `COc1cc(CN(CCO)CCO)cc2c1C(=O)c1c(O)cccc1C2=O`, the IC50 in the assay with HL-60 is 21 µM; with L1210, > 24 µM. In the assay with Nucleic Acid [1], the Ratio amounted to 4.2. In the assay on Nucleic Acid [2], this molecule registered an ID50 of 89 µM.
For the molecule `CCNCc1cc(O)c2c(c1)C(=O)c1cc(OC)cc(O)c1C2=O`, the IC50 stood at 2.1 µM in the assay on HL-60 and 0.72 µM in the assay on L1210. Besides, the Ratio in the assay with Nucleic Acid [1] came out at 6.2. Moreover, the ID50 in the assay on Nucleic Acid [2] came out at 13 µM.
The like results for `COc1cccc2c1C(=O)c1c(OC)cc(CNCCCl)cc1C2=O` were, in that order, 86 µM, 26 µM, 0.22 and 19 µM.
The like results for `CCNCc1cc(OC)c2c(c1)C(=O)c1cccc(OC)c1C2=O` were, in that order, 48 µM, 1.2 µM, 0.6 and 29 µM.
For `CNC(=O)OCCN(CCOC(=O)NC)Cc1cc(O)c2c(c1)C(=O)c1cccc(O)c1C2=O`, the IC50 in the assay on HL-60 was 210 µM; with L1210, > 18 µM. In addition, the Ratio in the assay with Nucleic Acid [1] worked out at 0.13. Also, the ID50 in the assay on Nucleic Acid [2] turned out to be 28 µM.
For `COc1cc(O)c2c(c1)C(=O)c1cc(CNCCCl)cc(O)c1C2=O` the same measures were 9.2 µM, 18 µM, 23.9 and 220 µM.
On to `COc1cccc2c1C(=O)c1c(OC)cc(C(Br)Br)cc1C2=O`, for which the IC50 with HL-60 stood at 2.1 µM; in the assay with L1210, 0.89 µM. In addition, the Ratio with Nucleic Acid [1] turned out to be 4.3. Also, the ID50 in the assay on Nucleic Acid [2] came to 9 µM.
As to `COc1cc(OC)c2c(c1)C(=O)c1cc(CN(CCO)CCO)cc(OC)c1C2=O`, the IC50 is 100 µM in the assay on HL-60 and > 27 µM in the assay on L1210. The Ratio in the assay with Nucleic Acid [1] is 0.17. Further, the ID50 with Nucleic Acid [2] amounted to 17 µM.
Turning to `CNC(=O)OCCN(CCOC(=O)NC)Cc1cc(OC)c2c(c1)C(=O)c1cccc(OC)c1C2=O`, the IC50 was 9.5 µM in the assay with HL-60 and 72 µM in the assay on L1210. For the same molecule, in the assay on Nucleic Acid [1], the Ratio stood at 0.99. The molecule further yielded an ID50 in the assay with Nucleic Acid [2] of 9.4 µM.
For the molecule `CCNCc1cc(OC)c2c(c1)C(=O)c1cc(OC)cc(OC)c1C2=O`, the IC50 with HL-60 was determined as 17 µM; in the assay with L1210, 9.8 µM. Also, the Ratio with Nucleic Acid [1] was 0.76. Further, the ID50 with Nucleic Acid [2] worked out at 13 µM.
